# Values joined by “and” are separate entries in the source; they are usually repeats but may differ in a detail not shown here. Equal entries are not always repeated.
# Experiments:
# [1] = test system: Rattus norvegicus; experiment: […] in normal rats at a hypoglycemic dose of 2.0 mmol/kg; type: functional
# [2] = species: Rattus norvegicus; experiment: In vitro inhibition of glucose oxidation by the compound in isolated rat fat cells; type: functional, cell-based
# Procedure, shortened: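 Epididymal fat cells from five young rats (140–160 g) were isolated by collagenase digestion. They were incubated with D-[1-14C]glucose (40 nCi/flask, 0.1 g glucose/L) across a range of compound concentrations. IC50 was read graphically from % inhibition vs log concentration, reported as mean ± SEM over n experiments.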
# [3] = test system: Rattus norvegicus; experiment: Percent change in blood glucose in normal rats at a hypoglycemic dose of 2.0 mmol/kg. against control; type: functional
# Procedure, shortened: (§1)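 Female rats (175–195 g) were fasted 6–9 h and given compound orally as a suspension in 0.5% (w/v) methylcellulose (5 mL/kg). Blood glucose was measured enzymatically 45 min after dosing. Values are mean ± SEM, expressed as percent change against the control group.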
# [4] = test system: Rattus norvegicus; experiment: In vivo increase of plasma insulin in normal rats at a hypoglycemic dose of 2.0 mmol/kg; type: functional, organism-based
# [5] = test system: Rattus norvegicus; experiment: […] in normal rats at a hypoglycemic dose of 0.024 mmol/kg.; type: functional
# [6] = test system: Rattus norvegicus; experiment: In vivo increase of plasma insulin in normal rats at a hypoglycemic dose of […]; type: functional, organism-based
# [7] = species: Oryctolagus cuniculus; experiment: In vitro insulin release was stimulated by the compound at a concentration of 0.3 mmol/L in rabbit pancreas; type: functional
# Procedure, shortened: (§2)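 Eight rabbit pancreas pieces, pooled from four rabbits per experiment, were incubated in bicarbonate-buffered medium containing 0.6 g/L glucose. Insulin per flask with compound was divided by basal release, taken as the mean of two preceding 20-min periods without compound. Results are mean ± SEM over n experiments.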
# [8] = test system: Rattus norvegicus; experiment: Percent change in blood glucose in normal rats at a hypoglycemic dose of 0.024 mmol/kg against control; type: functional; procedure, shortened: as §1
# [9] = species: Oryctolagus cuniculus; experiment: In vitro insulin release was stimulated by the compound at a concentration of 0.03 mmol/L in rabbit pancreas; type: functional; procedure, shortened: as §2
# [10] = test system: Rattus norvegicus; experiment: […] in normal rats at a hypoglycemic dose of 0.008 mmol/kg.; type: functional
# [11] = species: Oryctolagus cuniculus; experiment: In vitro insulin release was stimulated by the compound at a concentration of 0.1 mmol/L; type: functional; procedure, shortened: as §2
# [12] = test system: Rattus norvegicus; experiment: Percent change in blood glucose in normal rats at a hypoglycemic dose of 0.008 mmol/kg. against control; type: functional; details: in the assay text read “plasma insulin” for “blood glucose”
# [13] = test system: Rattus norvegicus; experiment: In vivo increase of plasma insulin in normal rats at a hypoglycemic dose of 0.008 mmol/kg.; type: functional, organism-based
# [14] = test system: Rattus norvegicus; experiment: […] in normal rats at a hypoglycemic dose of 0.072 mmol/kg.; type: functional
# [15] = species: Oryctolagus cuniculus; experiment: In vitro insulin release was stimulated by the compound at a concentration of 0.01 mmol/L in rabbit pancreas; type: functional; procedure, shortened: as §2
# [16] = test system: Rattus norvegicus; experiment: In vivo increase of plasma insulin in normal rats at a hypoglycemic dose of […].; type: functional, organism-based
# [17] = test system: Rattus norvegicus; experiment: Percent change in blood glucose in normal rats at a hypoglycemic dose of 0.072 mmol/kg against control; type: functional; procedure, shortened: as §1
# [18] = test system: Rattus norvegicus; experiment: Percent change in blood glucose in normal rats at a hypoglycemic dose of 0.008 mmol/kg against control; type: functional; procedure, shortened: as §1
# [19] = species: Oryctolagus cuniculus; experiment: In vitro insulin release was stimulated by the compound at a concentration of 0.003 mmol/L in rabbit pancreas; type: functional; procedure, shortened: as §2
# [20] = test system: Rattus norvegicus; experiment: Blood glucose determined in normal rats at a hypoglycemic dose of 0.17 mmol/kg.
# [21] = species: Oryctolagus cuniculus; experiment: In vitro insulin release was stimulated by the compound at a concentration of 0.9 mmol/L in rabbit pancreas; type: functional; procedure, shortened: as §2
# [22] = species: Oryctolagus cuniculus; experiment: In vitro insulin release was stimulated by the compound at a concentration of 0.1 mmol/L in rabbit pancreas; type: functional; procedure, shortened: as §2
# [23] = test system: Rattus norvegicus; experiment: In vivo increase of plasma insulin in normal rats at a hypoglycemic dose of 0.17 mmol/kg.; type: functional, organism-based
# [24] = test system: Rattus norvegicus; experiment: […] in normal rats at a hypoglycemic dose of 0.028 mmol/kg.; type: functional
# [25] = test system: Rattus norvegicus; experiment: Percent change in plasma insulin in normal rats at a hypoglycemic dose of 0.0084 mmol/kg against control
# [26] = test system: Rattus norvegicus; experiment: In vivo increase of plasma insulin in normal rats at a hypoglycemic dose of 0.028 […]; type: functional, organism-based
# [27] = species: Rattus norvegicus; experiment: Percent change in plasma insulin against control; type: functional
# [28] = test system: Rattus norvegicus; experiment: […] in normal rats at a hypoglycemic dose of 0.0084 mmol/kg; type: functional
# [29] = species: Rattus norvegicus; experiment: Percent change in blood glucose against control; type: functional; procedure, shortened: as §1
# [30] = test system: Rattus norvegicus; experiment: In vivo increase of plasma insulin in normal rats at a hypoglycemic dose of 0.0084 […]; type: functional, organism-based
# [31] = test system: Rattus norvegicus; experiment: […] in normal rats at a hypoglycemic dose of 0.18 mmol/kg.; type: functional
# [32] = test system: Rattus norvegicus; experiment: In vivo increase of plasma insulin in normal rats at a hypoglycemic dose of 0.18 mmol/kg; type: functional, organism-based
# [33] = test system: Rattus norvegicus; experiment: […] in normal rats at a hypoglycemic dose of 0.60 mmol/kg; type: functional
# [34] = test system: Rattus norvegicus; experiment: Percent change in plasma insulin in normal rats at a hypoglycemic dose of 0.60 mmol/kg against control; type: functional
# [35] = test system: Rattus norvegicus; experiment: In vivo increase of plasma insulin in normal rats at a hypoglycemic dose of 0.60 mmol/kg; type: functional, organism-based
# [36] = test system: Rattus norvegicus; experiment: Percent change in blood glucose in normal rats at a hypoglycemic dose of 0.60 mmol/kg against control; type: functional; procedure, shortened: as §1
compound,measurement,setting,value
N=C(N)NC(=N)NCCc1ccccc1 [PHENFORMIN],Blood glucose,[1],5.52 mM
same,IC50,[2],180 µM
same,Change,[3],-10% and -6%
same,Plasma insulin,[4],86.1 pM l-1
CCCC(=O)NCCc1ccc(S(=O)(=O)N2CCN(C3CCCCC3)C2=N)cc1,Blood glucose,[5],3.62 mM
same,Plasma insulin,[6],396 pM l-1
same,Insulin release,[7],3.06
same,Change,[8],-38%
same,Insulin release,[9],2.18
same,Blood glucose,[10],4.86 mM
same,IC50,[2],71 µM
same,Insulin release,[11],2.51
same,Change,[12],12%
same,Plasma insulin,[13],108 pM l-1
same,Blood glucose,[14],3.63 mM
same,Insulin release,[15],1.84
same,Plasma insulin,[16],310 pM l-1
same,Change,[17],-38%
same,Change,[18],-17%
same,Insulin release,[19],1.02
CCCCNC(=O)NS(=O)(=O)c1ccc(C)cc1 [TOLBUTAMIDE],IC50,[2],> 500 µM
same,Blood glucose,[20],3.86 mmol/L
same,Insulin release,[21],4.23
same,Insulin release,[22],4.33
same,Insulin release,[15],1.81
same,Plasma insulin,[23],278 pM l-1
same,Insulin release,[19],0.95
C/C=C/C(=O)NCCc1ccc(S(=O)(=O)N2CCN(C3CCCCC3)C2=N)cc1,Blood glucose,[24],3.42 mM
same,Insulin release,[7],1.82
same,Change,[25],71%
same,IC50,[2],180 µM
same,Plasma insulin,[26],476 pM l-1
same,Change,[27],397%
same,Blood glucose,[28],4.04 mM
same,Insulin release,[15],2.73
same,Change,[29],-31% and -42%
same,Plasma insulin,[30],163 pM l-1
same,Insulin release,[19],1.88
COc1cccc(C(=O)NCCc2ccc(S(=O)(=O)N3CCN(C4CCCCC4)C3=N)cc2)c1,Blood glucose,[31],3.08 mM
same,Insulin release,[7],3.66
same,Insulin release,[9],2.24
same,IC50,[2],20 µM
same,Plasma insulin,[32],285 pM l-1
same,Insulin release,[22],3.13
same,Insulin release,[15],2.08
same,Insulin release,[19],0.98
N=C1N(C2CCCCC2)CCN1S(=O)(=O)c1ccc(N)cc1,Blood glucose,[33],4.66 mM
same,Insulin release,[9],1.74
same,IC50,[2],180 µM
same,Change,[34],42%
same,Insulin release,[21],3.21
same,Plasma insulin,[35],136 pM l-1
same,Insulin release,[22],3.21
same,Insulin release,[15],1.22
same,Change,[36],-21%
same,Insulin release,[19],1.01
